From PubChem BioAssay AID493091 (Sanford-Burnham Center for Chemical Genomics, 2011)
Out of some 340,000 compounds screened, about 3,000 (0.88%) were called active. Only a selection was taken, and actives are over-represented in it overall. A number with no mark means an inactive call.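 Rule for the calls: active = inhibition above about 50% at 20 µM (limit read from the data); inactive = the rest.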 Non-standard residues stand in square brackets, D forms with d. Residues, ends and D or L forms follow the SMILES beside them. ξ: configuration not given here. ξM = CSCCC(N)C(=O)O

Target: Carboxy-terminal domain RNA polymerase II polypeptide A small phosphatase 1 (Homo sapiens) (UniProt Q9GZU7)
Experiment: inhibition of human SCP1 dephosphorylation activity – biochemical, colorimetric, uHTS, primary screen (AID 493091);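 note: plate controls were DMSO wells with enzyme for no effect and wells lacking enzyme for full effect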
Conditions: Recombinant Scp1, phosphopeptide, malachite green phosphate absorbance; at 20 µM; active compounds read high
How it was run: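 Incubation: 45 min enzyme reaction at room temperature / System: truncated SCP-1 phosphatase (76-261aa) / Reagent: Phospho 17-mer peptide substrate / Buffer or medium: Acidic Tris acetate buffer with magnesium and detergent / Signal: absorbance at 630 nm / Doses: one concentration, 20 µM, with 1.0% DMSO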

Sequence of Carboxy-terminal domain RNA polymerase II polypeptide A small phosphatase 1 (Homo sapiens) (Q9GZU7 76-261 limits assumed): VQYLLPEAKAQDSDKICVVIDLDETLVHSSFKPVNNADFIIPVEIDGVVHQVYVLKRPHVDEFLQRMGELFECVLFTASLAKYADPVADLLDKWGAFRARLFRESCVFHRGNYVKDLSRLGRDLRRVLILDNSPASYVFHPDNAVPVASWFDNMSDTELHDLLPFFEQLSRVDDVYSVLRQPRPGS

SMILES	inhibition
Cc1nn(-c2cc(Cl)ccc2N)c(=O)c2ccccc12	60.1% (active)
COc1ccc2oc(=O)cc(-c3cc4ccccc4o3)c2c1	-1.71%
COC(=O)c1cc(S(=O)(=O)Nc2ccc(C)c(F)c2)c[nH]1	-3.42%
COc1ccc(-n2cnnc2SCC(=O)Nc2cccc([N+](=O)[O-])c2)cc1	-10.7%
COc1cnn(-c2ccc([N+](=O)[O-])cc2)c(=O)c1Cl	-3.84%
CCOc1ccc(OCC)c(NC(=O)CN(C)S(=O)(=O)c2cccc3nsnc23)c1	-5.95%
Cc1ccc(C(=O)OCC(=O)NCc2ccc3c(c2)OCO3)s1	-4.92%
COc1cccc(NC(=O)CCNS(=O)(=O)c2ccc3c(c2)oc(=O)n3C)c1	6.79%
COc1ccccc1C(C)NC(=O)Cc1ccsc1 (configuration not stated)	1.45%
Cc1ccc(CCNC(=O)c2ccc3nc4ccccc4c(=O)n3c2)cc1	60.3% (active)
COc1ccc(Cc2nnc(NC(=O)Cc3cccs3)s2)cc1	87% (active)
CC1CC(C)CN(S(=O)(=O)c2cccc3nonc23)C1 (configuration not stated)	-1.81%
NS(=O)(=O)c1cccc(NC(=O)CSc2nc3ccccc3n2-c2ccccc2)c1	-22.7%
CCNc1nc(NC(C)C)nc(OCCOC(=O)c2ccccc2)n1	2.19%
CCn1cc(C(=O)N2CCN(C3CCCCC3)CC2)c2cc(OC)c(OC)cc2c1=O	0%
Nn1c(SCC(=O)Nc2nccs2)nnc1-c1ccco1	1.62%
COc1ccc(OC)c(NC(=O)CSc2nc(N)c(-c3ccccc3)c(=O)[nH]2)c1	3.19%
COc1ccc(/C=C/CN2CCCC(C(=O)c3cc(F)ccc3F)C2)cc1 (configuration not stated)	-4.6%
COC(=O)c1ccc(OC(=O)c2nn(C)cc2Cl)c(OC)c1	1.35%
Nc1ccc2c(c1)C(=Cc1cccnc1)c1ccccc1-2	-0.04%
Cc1noc(C)c1S(=O)(=O)N(C)C[C@H]1Oc2ccc(NC(=O)C3CCCCC3)cc2C(=O)N([C@H](C)CO)C[C@@H]1C	-2.33%
Cc1c(-c2nn(C)c(=O)c3ccccc23)oc2ccc(F)cc2c1=O	3.62%
COc1ccc(N2C(=O)C(CC(=O)Nc3ccc(F)cc3)N(CCc3cccs3)C2=O)cc1 (configuration not stated)	0.58%

SMILES	inhibition
Cc1ccccc1NC(=O)CN1C(=O)N/C(=C\c2cccn2-c2cccc(C(=O)O)c2)C1=O	65.5% (active)
CC(C)C(O)C1CCN(Cc2nc(Cc3ccccc3Cl)no2)CC1 (configuration not stated)	-2.82%
CN(CC(=O)Nc1ccc(Cl)cc1)C(=O)CNC(=O)c1ccc2ccccc2c1	-10%
O=C(COc1ccc(Cl)cc1)Nc1ccccc1CO	-5.63%
C/C=C(/C)C(=O)Nc1cccc(C2=NOC3(C2)C[C@@H](C(N)=O)N(C(=O)C2(C)CC2)C3)c1 (some centres not stated)	-2.33%
O=C(C[n+]1cc(Br)cc2ccccc21)c1ccc(F)cc1	-4.19%
Cc1nnc(SCc2cccc(Cl)c2)n(N)c1=O	-7.11%
O=c1ccc2c(-c3ccccc3S(=O)(=O)O)c3ccc(O)c(O)c3oc-2c1O	64.1% (active)
Cc1ccc(C(=O)O)cc1-c1ccc(/C=C2\SC(=O)N(CC(=O)Nc3ccc4c(c3)OCO4)C2=O)o1	94.1% (active)
Cc1ccc(S(=O)(=O)Nc2ccc3c(c2)C(=O)N([C@H](C)CO)C[C@@H](C)[C@@H](CN(C)C(=O)Nc2cccc4ccccc24)O3)cc1	59.1% (active)
CC(=O)c1cccc(NC(=O)N2CCCC2C(=O)NCCc2ccccc2)c1 (configuration not stated)	-7.73%
O=c1c2ccccc2oc2nc(C3CCCCC3)n(Cc3ccco3)c(=O)c12	-2.2%
O=C1NC(c2ccccc2)Cc2ccncc21 (configuration not stated)	5.3%
O=S(=O)(Nc1ccc(O)c2ccccc12)c1ccc(OC(F)(F)F)cc1	-14.4%
O=C(Nc1ccc(-c2ccc3nncn3n2)cc1)C1CCCCC1	-12.9%
O=C(O)c1cccc(NC(=O)c2cc(-c3cccc(Cl)c3)nc3ccccc23)c1	5.17%
COc1ccccc1OCCNC(=O)C(CCSC)NC(=O)COc1ccccc1 (configuration not stated)	-8.06%
CCCCNc1nc2ccccc2nc1NS(=O)(=O)c1cccs1	-7.43%
CCn1cc(C(=O)NCC(=O)NC(C)(C)CO)c(=O)c2cc3c(cc21)OCO3	-9.05%
O=C(Oc1ccc2c(c1)CCC2)N1CCOCC1	-4.77%
O=C(COC(=O)CSc1ccccc1)Nc1ccc(F)cc1F	-2.71%
CC1C(=O)NC(=O)C1c1ccccc1 (configuration not stated)	-3.27%
C[C@H](NC(=O)c1nc[nH]c1C(=O)NCC(=O)OC(C)(C)C)C(=O)OCc1ccccc1	-3.03%

SMILES	inhibition
CCCOc1ccc(C(=O)C(CCC(CNCC)C(=O)c2ccc(OCCC)cc2)CNCC)cc1 (configuration not stated)	10.4%
C#CCOCCOCCOCCNc1nc(N2CCN(C(=O)C([C@@H](C)O)n3cc([C@@H](N)CCCCN)nn3)CC2)nc(N2CCN(C(=O)[C@H](CCCCN)n3cc(CN)nn3)CC2)n1 (some centres not stated)	-0.3%
S=C(NCc1ccc2c(c1)OCO2)NCc1ccco1	-10.4%
O=C(COc1ccc(/C=N/NC(=O)c2ccc(O)cc2)cc1)Nc1ccc([N+](=O)[O-])cc1	-4.15%
O=C(CSc1ncn[nH]1)NCc1ccc2c(c1)OCO2	-1.73%
O=C(COC(=O)c1cnccn1)Nc1cccc2ccccc12	-9.56%
Cc1ccc(S(=O)(=O)NCCC(=O)NNC(=O)C2COc3ccccc3O2)cc1 (configuration not stated)	-1.94%
COc1ccccc1N1CCN(C(=O)c2cc(=O)c3cc(C)cc(C)c3o2)CC1	-7.13%
Cc1cccc(NC(=O)CSc2nc3c(c(=O)[nH]2)CCC3)c1C	-1.16%
O=C(Nc1cccc(F)c1)c1cc(-c2ccco2)nc2ccccc12	57.4% (active)
Cn1c2c(c(=O)n(C)c1=O)C(c1cccc(F)c1)C(C#N)=C(N)O2 (configuration not stated)	-7.3%
O=C(N/N=C/c1ccco1)c1ccc(C(=O)N/N=C/c2ccco2)o1	83.9% (active)
Nn1cnnc1N/N=C/c1cc([N+](=O)[O-])c(Cl)cc1Cl	71.5% (active)
C[C@H](NC(=O)C1CC(=O)N(c2ccc3c(c2)OCO3)C1)C(=O)NCc1ccco1 (some centres not stated)	-2.53%
O=C(O)c1ccc(N/N=C/c2ccc3ncccc3c2)cc1	50.4% (active)
C=CCn1c(=S)[nH]c2nc3c(cc2c1=O)COC(C)(C)C3	-8.72%
Cc1ccc(C(=O)COC(=O)CCN2C(=O)C3C4CC(C(Br)C4Br)C3C2=O)cc1 (configuration not stated)	-7.42%
CCOc1cc(C2/C(=C(/O)c3ccc(S(=O)(=O)N4CCCCC4)cc3)C(=O)C(=O)N2CCOC)ccc1O (configuration not stated)	1.05%
C[C@H](CO)N1C[C@H](C)[C@@H](CN(C)S(=O)(=O)c2ccc(F)cc2)Oc2ccc(NC(=O)CCC(F)(F)F)cc2C1=O	-5.81%
Cc1nc([N+](=O)[O-])cn1CC(=O)Nc1ccc2c(c1)OCO2	-4.74%
CN(CCc1ccccn1)S(=O)(=O)c1ccc2c3c(cccc13)C(=O)N2	0.36%
O=C(NN1C(=O)C2C3C=CC(O3)C2C1=O)c1ccccc1 (configuration not stated)	56% (active)
COC(=O)CNC(=O)C(CCSC)NC(C)=O (configuration not stated) (Ac-[ξM]-Gly-OMe)	50.3% (active)

SMILES	inhibition
Cc1ccc2c(c1)C(c1ccccc1)N(C(=O)c1ccc(S(=O)(=O)N3CCOCC3)cc1)CC(=O)N2 (configuration not stated)	-1%
COc1ccc(Cl)cc1NC(=O)CCS(=O)(=O)c1ccc(Br)cc1	94.5% (active)
CC(=O)NNC(=O)c1csc(Cc2c(Cl)sc3ccc(Cl)cc23)n1	-4.25%
O=C(C1CCC1)N1CCN(c2ccccc2)CC1	-5.05%
O=C(Nc1cccnc1Oc1ncnc2cc(Cl)ccc12)c1ccc(F)cc1	-6.88%
CCOc1cc(NC(=O)CCl)c(OCC)cc1NC(C)=O	-1.31%
CC(=O)Nc1ccc(NC(=O)CSc2nnc(C3CC3)n2-c2ccccc2)cc1	3.64%
Cc1ccsc1-c1nc(CSCC(=O)NCCN2CCCC2)c(C)o1	-6.12%
O=c1[nH]n(-c2ccc([N+](=O)[O-])cc2)c(=O)c2ccccc12	52.1% (active)
O=C(COC(=O)c1ccco1)NCc1ccc(Cl)cc1	-4.57%
CNS(=O)(=O)c1cccc(C(=O)OCC(=O)N2c3ccccc3NC(=O)C2(C)C)c1	51% (active)
Cc1noc(C)c1-c1ccc2ncnc(NC(C)c3ccco3)c2c1 (configuration not stated)	8.09%
O=C(CNC(=O)C(c1ccccc1)c1ccccc1)N/N=C\c1ccc2c(c1)OCO2	59.5% (active)
CC(=O)N1Cc2ccccc2CC1C(=O)O (configuration not stated)	12.9%
O=C(C(NS(=O)(=O)c1cccc2nsnc12)c1ccccc1)N1CCN(c2ccccn2)CC1 (configuration not stated)	-0.35%
N/C(=N\OC(=O)Cc1ccccc1[N+](=O)[O-])c1ccc(Br)cc1	-4.88%
Cc1ccc(N2C(=O)CC(Nc3cccc4ccccc34)C2=O)cc1 (configuration not stated)	-3.84%
O=C(COC(=O)c1cccnc1Cl)NC12CC3CC(CC(C3)C1)C2	-2.71%
O=C(COC(=O)CNC(=O)C1CCCCC1)Nc1cccc(F)c1	-6.06%
CC1CCC(NC(=O)CNC(=O)c2ccc3ccccc3c2)CC1 (configuration not stated)	-3.85%
COc1cccc(CNC(=O)CN(C)S(=O)(=O)c2ccc3c(c2)c(=O)n(C)c(=O)n3C)c1	-11.9%
COc1cccc(CNCc2ccc3c(c2)OCO3)c1	-9.52%
N#Cc1ccccc1CN1C(=O)S/C(=C/c2cccn2-c2cccc(C(=O)O)c2)C1=O	70.5% (active)
